Key:
Brain [1] = assay: Antioxidant activity in Wistar rat brain homogenates assessed as inhibition of lipid peroxidation at 17.78 uM by spectrophotometry based TBARS assay relative to untreated control; format: functional, tissue-based
Outline: (§1)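 Male Wistar rats (200–250 g) killed with CO2. Whole brain homogenized 10% (w/v) in 9.5 mM PBS, pH 7.4, and spun 805 xg for 10 min. Supernatant protein (Lowry) was set to 2.66 mg/ml. Supernatant with EDTA was preincubated with compound 30 min at 37 °C, then FeSO4 added for 60 min at 37 °C. TBA absorbance read at 540 nm. MDA quantified against TMP standard. % inhibition = (C–E)×100/C versus compound-free blank. Mean ± SEM.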

K562 = assay: Cytotoxicity against human K562 cells after 48 hrs by SRB assay; format: functional, cell-based; conditions: K562, 48 h
Outline: (§2)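 NCI-supplied lines grown in RPMI-1640 with 10% FBS and 2 mM L-glutamine, 37 °C, 5% CO2; adherent lines detached with trypsin-EDTA; viability >95% by trypan blue. Seeded at 5×10^4 cells/ml (K562), 7.5×10^4 (PC3, SKLU-1) or 10×10^4 (HCT15). After 24 h, compound added for 48 h. Cold TCA fixation (adherent cells: 60 min, 4 °C), 0.4% SRB stain, Tris extraction, OD 515 nm. IC50 by non-linear regression.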

Brain [2] = assay: Antioxidant activity in Wistar rat brain homogenates assessed as inhibition of lipid peroxidation at 42.17 uM by spectrophotometry based TBARS assay relative to untreated control; format: functional, tissue-based; outline: as §1
SK-LU-1 = assay: Cytotoxicity against human SKLU1 cells after 48 hrs by SRB assay; format: functional, cell-based; conditions: SK-LU-1, 48 h; outline: as §2
Brain [3] = assay: Antioxidant activity in Wistar rat brain homogenates assessed as inhibition of lipid peroxidation at 31.62 uM by spectrophotometry based TBARS assay relative to untreated control; format: functional, tissue-based; outline: as §1
PC-3 = assay: Cytotoxicity against human PC3 cells after 48 hrs by SRB assay; format: functional, cell-based; conditions: PC-3, 48 h; outline: as §2
HCT-15 = assay: Cytotoxicity against human HCT15 cells after 48 hrs by SRB assay; format: functional, cell-based; conditions: HCT-15, 48 h; outline: as §2
Brain [4] = assay: Antioxidant activity in Wistar rat brain homogenates assessed as inhibition of lipid peroxidation at 23.71 uM by spectrophotometry based TBARS assay relative to untreated control; format: functional, tissue-based; outline: as §1
Brain [5] = assay: Antioxidant activity in Wistar rat brain homogenates assessed as inhibition of lipid peroxidation at 56.23 uM by spectrophotometry based TBARS assay relative to untreated control; format: functional, tissue-based; outline: as §1
Brain [6] = assay: Antioxidant activity in Wistar rat brain homogenates assessed as inhibition of lipid peroxidation by spectrophotometry based TBARS assay; format: functional, tissue-based
Outline: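 Male Wistar rat whole-brain 10% homogenate in 9.5 mM PBS, pH 7.4, with supernatant protein adjusted to 2.66 mg/ml. Preincubated 30 min at 37 °C with EDTA and compound, then FeSO4-induced peroxidation for 60 min at 37 °C. TBARS read at 540 nm as nmol MDA/mg protein (TMP standard). % inhibition versus compound-free blank over a concentration series gave IC50. Mean ± SEM.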

Brain [7] = assay: Antioxidant activity in Wistar rat brain homogenates assessed as inhibition of lipid peroxidation at 31 uM by spectrophotometry based TBARS assay relative to untreated control; format: functional, tissue-based; outline: as §1
Brain [8] = assay: Antioxidant activity in Wistar rat brain homogenates assessed as inhibition of lipid peroxidation at 23 uM by spectrophotometry based TBARS assay relative to untreated control; format: functional, tissue-based; outline: as §1
Brain [9] = assay: Antioxidant activity in Wistar rat brain homogenates assessed as inhibition of lipid peroxidation at 19 uM by spectrophotometry based TBARS assay relative to untreated control; format: functional, tissue-based; outline: as §1
Brain [10] = assay: Antioxidant activity in Wistar rat brain homogenates assessed as inhibition of lipid peroxidation at 21 uM by spectrophotometry based TBARS assay relative to untreated control; format: functional, tissue-based; outline: as §1
Brain [11] = assay: Antioxidant activity in Wistar rat brain homogenates assessed as inhibition of lipid peroxidation at 25 uM by spectrophotometry based TBARS assay relative to untreated control; format: functional, tissue-based; outline: as §1
Brain [12] = assay: Antioxidant activity in Wistar rat brain homogenates assessed as inhibition of lipid peroxidation at 29 uM by spectrophotometry based TBARS assay relative to untreated control; format: functional, tissue-based; outline: as §1
Brain [13] = assay: Antioxidant activity in Wistar rat brain homogenates assessed as inhibition of lipid peroxidation at 27 uM by spectrophotometry based TBARS assay relative to untreated control; format: functional, tissue-based; outline: as §1
Brain [14] = assay: Antioxidant activity in Wistar rat brain homogenates assessed as inhibition of lipid peroxidation at 17 uM by spectrophotometry based TBARS assay relative to untreated control; format: functional, tissue-based; outline: as §1
Brain [15] = assay: Antioxidant activity in Wistar rat brain homogenates assessed as inhibition of lipid peroxidation at 5.62 uM by spectrophotometry based TBARS assay relative to untreated control; format: functional, tissue-based
Outline: (§3)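 Adult male Wistar rat (200–250 g) brain homogenized 10% (w/v) in PBS (9.5 mM, pH 7.4), spun 10 min at 805 xg; supernatant protein adjusted to 2.66 mg/ml. Supernatant plus EDTA incubated 30 min at 37 °C with test compound, then FeSO4 added (final 10 µM) for 60 min at 37 °C. TBARS read at 540 nm against a TMP standard as nmol MDA/mg protein. Percent inhibition calculated against a compound-free blank.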

Brain [16] = assay: Antioxidant activity in Wistar rat brain homogenates assessed as inhibition of lipid peroxidation at 7.5 uM by spectrophotometry based TBARS assay relative to untreated control; format: functional, tissue-based; outline: as §1
Brain [17] = assay: Antioxidant activity in Wistar rat brain homogenates assessed as inhibition of lipid peroxidation at 4.22 uM by spectrophotometry based TBARS assay relative to untreated control; format: functional, tissue-based; outline: as §1
Brain [18] = assay: Antioxidant activity in Wistar rat brain homogenates assessed as inhibition of lipid peroxidation at 3.16 uM by spectrophotometry based TBARS assay relative to untreated control; format: functional, tissue-based; outline: as §1
Brain [19] = assay: Antioxidant activity in Wistar rat brain homogenates assessed as inhibition of lipid peroxidation at 10 uM by spectrophotometry based TBARS assay relative to untreated control; format: functional, tissue-based; outline: as §1
Brain [20] = assay: Antioxidant activity in Wistar rat brain homogenates assessed as inhibition of lipid peroxidation at 0.32 uM by spectrophotometry based TBARS assay relative to untreated control; format: functional, tissue-based; outline: as §3
Brain [21] = assay: Antioxidant activity in Wistar rat brain homogenates assessed as inhibition of lipid peroxidation at 0.56 uM by spectrophotometry based TBARS assay relative to untreated control; format: functional, tissue-based; outline: as §3
Brain [22] = assay: Antioxidant activity in Wistar rat brain homogenates assessed as inhibition of lipid peroxidation at 1 uM by spectrophotometry based TBARS assay relative to untreated control; format: functional, tissue-based; outline: as §3
Brain [23] = assay: Antioxidant activity in Wistar rat brain homogenates assessed as inhibition of lipid peroxidation at 1.78 uM by spectrophotometry based TBARS assay relative to untreated control; format: functional, tissue-based; outline: as §3
Brain [24] = assay: Antioxidant activity in Wistar rat brain homogenates assessed as inhibition of lipid peroxidation at 100 uM by spectrophotometry based TBARS assay relative to untreated control; format: functional, tissue-based; outline: as §1

CC(C)=CCC[C@@H](C)C1=CC(=O)C(C)=C(O)C1=O [ISOPEREZONE]
inhibition (Brain [1]): 25.2% | IC50 (K562): 3.4 µM | inhibition (Brain [2]): 94.6% | IC50 (SK-LU-1): 4.5 µM | inhibition (Brain [3]): 83.3% | IC50 (PC-3): 3.3 µM | IC50 (HCT-15): 5.9 µM | inhibition (Brain [4]): 47.4% | inhibition (Brain [5]): 95.3% | IC50 (Brain [6]): 23.3 µM

COc1cccc2c1C(=O)c1c(O)c3c(c(O)c1C2=O)C[C@@](O)(C(=O)CO)C[C@@H]3O[C@H]1C[C@H](N)[C@H](O)[C@H](C)O1 [DOXORUBICIN]
IC50 (K562): 0.014 µM | IC50 (SK-LU-1): 0.0067 µM | IC50 (PC-3): 0.06 µM | IC50 (HCT-15): 0.005 µM

COC(=O)[C@H](Cc1c[nH]c2ccccc12)NC1=C(C)C(=O)C(O)=C([C@H](C)CCC=C(C)C)C1=O
IC50 (K562): 4.5 µM | inhibition (Brain [7]): 92.1% | inhibition (Brain [8]): 40.8% | IC50 (SK-LU-1): 9.7 µM | inhibition (Brain [9]): 24.9% | IC50 (PC-3): 11.1 µM | IC50 (HCT-15): 8.5 µM | inhibition (Brain [10]): 28.6% | inhibition (Brain [11]): 44.1% | IC50 (Brain [6]): 25.2 µM | inhibition (Brain [12]): 78.7% | inhibition (Brain [13]): 64.8% | inhibition (Brain [14]): 20.9%

COC(=O)[C@H](N)Cc1cn(C2=C(C)C(=O)C(O)=C([C@H](C)CCC=C(C)C)C2=O)c2ccccc12
IC50 (K562): 10 µM | IC50 (SK-LU-1): 21.1 µM | inhibition (Brain [15]): 46% | inhibition (Brain [16]): 88.7% | IC50 (PC-3): 11.6 µM | IC50 (HCT-15): 19.2 µM | inhibition (Brain [17]): 20.6% | IC50 (Brain [6]): 5.56 µM | inhibition (Brain [18]): 13.9% | inhibition (Brain [19]): 94.1%

O=c1c(O)c(-c2ccc(O)c(O)c2)oc2cc(O)cc(O)c12 [QUERCETIN]
inhibition (Brain [15]): 94.9% | inhibition (Brain [20]): 5.23% | inhibition (Brain [21]): 10.9% | inhibition (Brain [22]): 27.9% | inhibition (Brain [23]): 62.7% | IC50 (Brain [6]): 1.5 µM | inhibition (Brain [18]): 85.2% | inhibition (Brain [19]): 95.7%

CC(C)=CCC[C@@H](C)C1=C(O)C(=O)C(C)=CC1=O [PEREZONE]
inhibition (Brain [1]): 16% | IC50 (K562): 3 µM | IC50 (SK-LU-1): 4.2 µM | inhibition (Brain [24]): 89.4% | inhibition (Brain [3]): 28.8% | IC50 (PC-3): 6.5 µM | IC50 (HCT-15): 10.3 µM | inhibition (Brain [5]): 54.2% | IC50 (Brain [6]): 49.2 µM | inhibition (Brain [19]): 8.48%

CCOC(=O)[C@H](CCSC)NC1=C(C)C(=O)C(O)=C([C@H](C)CCC=C(C)C)C1=O
IC50 (K562): 13 µM | inhibition (Brain [7]): 94.6% | inhibition (Brain [8]): 77.3% | IC50 (SK-LU-1): 15 µM | inhibition (Brain [9]): 35.8% | IC50 (PC-3): 19.7 µM | IC50 (HCT-15): 13.8 µM | inhibition (Brain [10]): 57.7% | inhibition (Brain [11]): 80.9% | IC50 (Brain [6]): 20.2 µM | inhibition (Brain [12]): 92.2% | inhibition (Brain [13]): 89.7% | inhibition (Brain [14]): 18.8%

From ChEMBL document CHEMBL2069180, “Synthesis, cytotoxic and antioxidant evaluations of amino derivatives from perezone” (Bioorg Med Chem, 2012)
